The values below come from ChEMBL document CHEMBL1255190, “The selected flavonol glycoside derived from Sophorae Flos improves glucose uptake and inhibits adipocyte differentiation via activation AMPK in 3T3-L1 cells” (Bioorg Med Chem Lett, 2010).

Common to all, as to format: cell-based
For series [1], the target named is 5'-AMP-activated protein kinase catalytic subunit alpha-2 (Mus musculus) (UniProt Q8BRK8). As to the kind of experiment: Inhibition of AMPK-mediated adipocyte differentiation in mouse 3T3L1 cells. The settings on record: 3T3-L1. In a few lines:
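Compound (0, 5, 10 or 20 uM) co-applied with MDI differentiation medium on day 0 for 48 h. Differentiation ended at day 6 and lipid droplets were stained with Oil red O. Triplicate runs, means ± S.D.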

A further series has as its system 3T3-L1. The series can be described thus: Cytotoxicity against mouse 3T3L1 cells at 20 uM after 24 hrs. The note with it: 3t3-l1, 24 h. In a few lines: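 3T3-L1 cells exposed to compounds at 5-100 uM for 24 h. Viability was assessed under Mosmann's conditions.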
For series [2], the target named is 5'-AMP-activated protein kinase catalytic subunit alpha-2 (Mus musculus) (UniProt Q8BRK8). As to the kind of experiment: Induction of AMPK phosphorylation in mouse 3T3L1 cells at 10 uM by Western blotting. The note with it: 3T3-L1. In a few lines: (§1)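 Mouse 3T3-L1 cells exposed to test compound at 10 uM. Phosphorylated AMPK and its downstream target ACC were detected by western blot. Experiments were run in triplicate, with data given as means ± S.D. Groups were compared by one-way ANOVA with the Newman-Keuls test, significance p < 0.05.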
For orientation: A western blot detects proteins with antibodies after separation by electrophoresis.

Series [3] has the same target. As to the kind of experiment: Induction of AMPK-mediated ACC phosphorylation in mouse 3T3L1 cells at 10 uM by Western blotting. The note with it: 3T3-L1. A digest of the protocol:
as §1

Series [4] shares this target. As to the kind of experiment: Inhibition of AMPK in mouse 3T3L1 cells assessed as inhibition of PPARgamma level by Western blotting. The settings on record: 3T3-L1. In a few lines:
(§2)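 Western blot of lysates from 3T3-L1 cells undergoing MDI-induced differentiation. Cells received 0, 5, 10 or 20 uM from day 0. Probed for FAS, SREBP-1c, C/EBPa and PPARgamma. Triplicate runs; one-way ANOVA with Newman-Keuls test.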

Series [5] shares this target. The series can be described thus: Inhibition of AMPK in mouse 3T3L1 cells assessed as inhibition of C/EBPalpha gene expression by RT-PCR. The note with it: 3T3-L1. In a few lines:
(§3)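 MDI-induced differentiating 3T3-L1 cells were given 0, 5, 10 or 20 uM. Per the legend, cells were treated for 6 h. RNA was extracted with Trizol and RT-PCR run with specific primers for the adipogenic markers. Triplicate runs; one-way ANOVA with Newman-Keuls test.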

Series [6] shares this target. The series can be described thus: Inhibition of AMPK-mediated glucose uptake in mouse 3T3L1 cells. The settings on record: 3T3-L1. In a few lines: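 Differentiated 3T3-L1 adipocytes incubated 1 h with 5, 10 or 20 uM, with 200 nM insulin as reference. 2-Deoxy-D-[3H]-glucose uptake was then measured. For AMPK dependence, 10 uM was tested with or without compound C (10 uM). Triplicate runs, means ± S.D., p<0.05.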

Series [7] shares this target. The series can be described thus: Inhibition of AMPK in mouse 3T3L1 cells assessed as inhibition of C/EBPalpha level by Western blotting. The settings on record: 3T3-L1. A digest of the protocol:
as §2

For series [8] the target is unchanged. The series can be described thus: Inhibition of AMPK in mouse 3T3L1 cells assessed as inhibition of FAS gene expression by RT-PCR. The settings on record: 3T3-L1. A digest of the protocol:
as §3

Series [9] shares this target. As to the kind of experiment: Inhibition of AMPK in mouse 3T3L1 cells assessed as inhibition of FAS level by Western blotting. The settings on record: 3T3-L1. In a few lines: as §2
The target is the same in series [10]. The series can be described thus: Inhibition of AMPK in mouse 3T3L1 cells assessed as inhibition of PPARgamma gene expression by RT-PCR. The note with it: 3T3-L1. In a few lines: as §3
The target is the same in series [11]. The series can be described thus: Inhibition of AMPK in mouse 3T3L1 cells assessed as inhibition of SREBP1c level by Western blotting. The note with it: 3T3-L1. In a few lines: as §2

Active and inactive are the calls of the source. The calls are words filed in the database; no cut-off is given here.

Sequence of 5'-AMP-activated protein kinase catalytic subunit alpha-2 (Mus musculus) (Q8BRK8 whole entry): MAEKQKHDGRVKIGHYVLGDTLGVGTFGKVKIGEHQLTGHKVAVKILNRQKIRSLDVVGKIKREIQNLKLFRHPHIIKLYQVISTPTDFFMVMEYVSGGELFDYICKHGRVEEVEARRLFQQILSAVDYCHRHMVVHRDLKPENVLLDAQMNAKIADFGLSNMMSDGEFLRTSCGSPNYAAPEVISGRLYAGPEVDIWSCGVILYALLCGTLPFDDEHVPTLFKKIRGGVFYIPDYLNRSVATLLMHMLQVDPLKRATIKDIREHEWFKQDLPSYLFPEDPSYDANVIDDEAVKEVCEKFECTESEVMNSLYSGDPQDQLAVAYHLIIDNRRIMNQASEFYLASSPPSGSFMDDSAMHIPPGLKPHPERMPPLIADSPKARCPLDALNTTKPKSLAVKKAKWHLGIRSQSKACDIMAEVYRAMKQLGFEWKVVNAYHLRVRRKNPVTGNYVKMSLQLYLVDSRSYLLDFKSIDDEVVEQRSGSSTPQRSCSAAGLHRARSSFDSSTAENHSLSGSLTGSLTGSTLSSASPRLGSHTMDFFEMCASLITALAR

On to `O=c1c(O)c(-c2ccc(O)cc2)oc2cc(O)cc(O)c12` [KAEMPFEROL], for which the result in [1] was Active. In addition, the Activity entry in the series on 3T3-L1 was “Non-toxic”.
Turning to `O=c1c(O)c(-c2ccc(O)c(O)c2)oc2cc(O)cc(O)c12` [QUERCETIN], the outcome in series [1], in series [2] and in [3] was Active. Further, the Activity entry in the series with 3T3-L1 is listed as “Non-toxic”.
As to `O=c1c(O)c(-c2ccc(O)c(O)c2)oc2cc(O)cc(O[C@@H]3O[C@H](CO)[C@@H](O)[C@H](O)[C@H]3O)c12`, the result in series [1] was Active. In addition, the Activity entry with 3T3-L1 is given as “Non-toxic”.
In the same order, the values of `O=c1c(O[C@@H]2O[C@H](CO)[C@@H](O)[C@H](O)[C@H]2O)c(-c2ccc(O)cc2)oc2cc(O)cc(O)c12` [ASTRAGALIN] are “Active” and “Non-toxic”.
In the same order, the values of `C[C@@H]1O[C@@H](OC[C@H]2O[C@@H](Oc3c(-c4ccc(O)c(O)c4)oc4cc(O)cc(O)c4c3=O)[C@H](O)[C@@H](O)[C@@H]2O)[C@H](O)[C@H](O)[C@H]1O` [RUTIN] are “Active” and “Non-toxic”.
For `C[C@@H]1O[C@@H](OC[C@H]2O[C@@H](Oc3c(-c4ccc(O)c(O)c4)oc4cc(O)cc(O)c4c3=O)[C@H](O)[C@@H](O)[C@@H]2O)[C@H](O)[C@H](O[C@@H]2O[C@H](CO)[C@@H](O)[C@H](O)[C@H]2O)[C@H]1O`, the Activity result in series [4] was “Dose-dependent effect”; in series [7], “Dose-dependent effect”; with 3T3-L1, “Non-toxic”; in series [9] it was “Dose-dependent effect”; in series [11], “Dose-dependent effect”. Moreover, the outcome in series [5], in [1], in [6], in series [2], in [3] and in series [8] was Active. In series [10], the result was Active.
For `COc1cc(-c2oc3cc(O)cc(O)c3c(=O)c2O[C@@H]2O[C@H](CO[C@@H]3O[C@@H](C)[C@H](O)[C@@H](O)[C@H]3O)[C@@H](O)[C@H](O)[C@H]2O)ccc1O` [NARCISSIN], the result in series [1] was Active. In addition, the Activity entry in the series with 3T3-L1 is recorded as “Non-toxic”.
In the same order, the values of `C[C@@H]1O[C@@H](OC[C@H]2O[C@@H](Oc3c(-c4ccc(O)c(O)c4)oc4cc(O)cc(O)c4c3=O)[C@H](O)[C@@H](O)[C@@H]2O)[C@H](O)[C@H](O[C@@H]2OC[C@@H](O)[C@H](O)[C@H]2O)[C@H]1O` are “Active” and “Non-toxic”.
In the same order, the values of `O=c1c(O[C@@H]2O[C@H](CO)[C@@H](O)[C@H](O)[C@H]2O)c(-c2ccc(O)c(O)c2)oc2cc(O)cc(O)c12` [ISOQUERCETIN] are “Active” and “Non-toxic”.
